Laboratory results reported in ChEMBL document CHEMBL1153426, “A structure-based approach to ligand discovery for 2C-methyl-D-erythritol-2,4-cyclodiphosphate synthase: a target for antimicrobial therapy” (J Med Chem, 2009).

Assay: Binding affinity to Escherichia coli BL21 (DE3) IspF at 10 degC in pH 7 sodium phosphate buffer by SPR binding assay; call rule not given here
Outline: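 Recombinant E. coli IspF expressed in BL21(DE3), >95% pure, amine-coupled to CM5 chip at ~100 μg/mL in 10 mM acetate pH 5.5 (4500–5500 RU). Ligands 0.1 μM–10 mM in 50 mM sodium phosphate pH 7, 2 mM MgCl, 30 μL/min, 10 °C; triplicate injections, blank-subtracted.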

| Structure (SMILES) | Kd | Kd (read-out: Kd) [mM] |
| --- | --- | --- |
| O=C(O)CCCC(=O)Nc1ccc2c(c1)OCO2 | Not Active |  |
| Nc1nnc(-c2nonc2N)o1 | Not Active |  |
| Nc1ccn([C@H]2O[C@@H](CO)[C@H]3OP(=O)(O)O[C@H]32)c(=O)n1 (mixture of isomers) |  | 20.5 |
| NC(=O)CSc1cc(N)nc(N)n1 | Not Active |  |
